Data as given in ChEMBL document CHEMBL5126625, “Discovery of AZD4831, a Mechanism-Based Irreversible Inhibitor of Myeloperoxidase, As a Potential Treatment for Heart Failure with Preserved Ejection Fraction” (J Med Chem, 2022).
pIC50, pKd: −log10 of the molar value. Values after ≈ are worked out from the molar mass of the structure shown.

Columns and labels:
[1] = target: T1, Thyroid peroxidase (Homo sapiens, UniProt P07202); assay: Inhibition of human recombinant TPO (1 to 839 residues) expressed in baculovirus-infected insect cells measured after 15 mins in presence of H2O2 by chemiluminescence assay
T1 sequence (P07202 whole entry): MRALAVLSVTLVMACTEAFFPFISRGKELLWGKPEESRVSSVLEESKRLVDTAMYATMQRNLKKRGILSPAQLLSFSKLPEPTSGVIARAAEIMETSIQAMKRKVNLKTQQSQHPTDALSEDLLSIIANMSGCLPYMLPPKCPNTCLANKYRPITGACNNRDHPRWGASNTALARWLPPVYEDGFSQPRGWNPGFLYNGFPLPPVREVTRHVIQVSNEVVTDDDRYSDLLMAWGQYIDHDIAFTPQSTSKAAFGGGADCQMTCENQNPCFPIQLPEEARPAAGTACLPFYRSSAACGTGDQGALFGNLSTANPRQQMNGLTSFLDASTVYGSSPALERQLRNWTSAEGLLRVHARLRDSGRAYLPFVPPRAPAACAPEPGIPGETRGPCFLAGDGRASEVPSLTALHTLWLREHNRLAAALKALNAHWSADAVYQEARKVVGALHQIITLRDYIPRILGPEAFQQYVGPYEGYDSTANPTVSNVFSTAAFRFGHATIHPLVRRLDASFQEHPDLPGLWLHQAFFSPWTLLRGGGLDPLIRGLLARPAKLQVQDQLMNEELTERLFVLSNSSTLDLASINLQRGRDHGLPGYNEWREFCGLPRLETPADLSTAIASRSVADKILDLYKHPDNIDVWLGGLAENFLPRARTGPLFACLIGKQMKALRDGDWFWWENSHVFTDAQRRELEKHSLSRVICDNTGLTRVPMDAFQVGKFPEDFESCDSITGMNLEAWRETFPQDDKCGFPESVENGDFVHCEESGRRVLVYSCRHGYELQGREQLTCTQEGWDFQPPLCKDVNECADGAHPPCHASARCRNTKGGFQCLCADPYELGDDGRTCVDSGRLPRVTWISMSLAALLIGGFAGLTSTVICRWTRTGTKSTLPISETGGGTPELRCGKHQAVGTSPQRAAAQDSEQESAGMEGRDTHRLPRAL
In short: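 IC50 determined against purified enzyme in an in vitro chemiluminescent assay.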

[2] = Apparent permeability of the compound across apical to basolateral side in human Caco-2 cells at 10 uM by LC-MS/MS analysis
[3] = Lipophilicity, log D of the compound; settings: octanol/water
[4] = physchem; settings: phosphate buffer, pH 7.4
[5] = target: T2, Myeloperoxidase (Homo sapiens, UniProt P05164); assay: Inhibition of MPO (unknown origin) measured after 15 mins in presence of H2O2 by chemiluminescence assay
T2 sequence (P05164 whole entry): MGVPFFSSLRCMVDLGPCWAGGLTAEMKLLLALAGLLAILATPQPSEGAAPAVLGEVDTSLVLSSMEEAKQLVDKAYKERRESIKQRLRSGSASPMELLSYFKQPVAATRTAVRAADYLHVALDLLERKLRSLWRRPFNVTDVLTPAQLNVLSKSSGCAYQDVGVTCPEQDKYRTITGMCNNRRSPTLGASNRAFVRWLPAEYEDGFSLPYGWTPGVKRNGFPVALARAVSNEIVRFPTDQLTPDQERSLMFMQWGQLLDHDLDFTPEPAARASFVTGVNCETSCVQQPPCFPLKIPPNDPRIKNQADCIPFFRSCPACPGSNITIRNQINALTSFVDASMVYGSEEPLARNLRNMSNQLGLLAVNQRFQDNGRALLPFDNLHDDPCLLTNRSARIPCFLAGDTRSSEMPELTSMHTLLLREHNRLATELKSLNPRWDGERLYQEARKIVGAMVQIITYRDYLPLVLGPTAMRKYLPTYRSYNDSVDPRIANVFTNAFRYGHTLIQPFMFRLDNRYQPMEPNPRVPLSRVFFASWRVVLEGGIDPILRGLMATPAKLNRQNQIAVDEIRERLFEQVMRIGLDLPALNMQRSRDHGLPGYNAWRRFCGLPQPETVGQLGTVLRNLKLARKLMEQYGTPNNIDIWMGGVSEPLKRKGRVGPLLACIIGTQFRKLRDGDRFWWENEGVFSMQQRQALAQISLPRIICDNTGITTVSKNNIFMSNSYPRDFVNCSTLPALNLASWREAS

[6] = target: T2, Myeloperoxidase; assay: Inhibition of MPO in human HL-60 cells measured after 15 mins in presence of H2O2 by chemiluminescence assay; assay type: cell-based
[7] = target: Cytochrome P450 2C9 (Homo sapiens, UniProt P11712); assay: Inhibition of human recombinant CYP2C9 using coumarin as substrate preincubated with enzyme for 10 mins followed by NADPH addition and measured after 20 to 50 mins by fluorescence based method
[8] = Oral bioavailability in Wistar Han rat measured up to 24 hrs by LC-MS/MS analysis; assay type: ADME, organism-based; settings: in vivo
[9] = Oral bioavailability in Beagle dog measured up to 24 hrs by LC-MS/MS analysis; assay type: ADME, organism-based, Canis lupus familiaris; settings: in vivo
[10] = target: Cytochrome P450 2D6 (Homo sapiens, UniProt P10635); assay: Inhibition of CYP2D6 (unknown origin) using coumarin as substrate preincubated with enzyme for 10 mins followed by NADPH addition and measured after 20 to 50 mins by fluorescence based method
[11] = target: Voltage-gated inwardly rectifying potassium channel KCNH2 (Homo sapiens, UniProt Q12809)
[12] = target: Cytochrome P450 3A4 (Homo sapiens, UniProt P08684)
[13] = target: T3, Cytochrome P450 1A2 (Homo sapiens, UniProt P05177); assay: Inhibition of human recombinant CYP1A2 using coumarin as substrate preincubated with enzyme for 10 mins followed by NADPH addition and measured after 20 to 50 mins by fluorescence based method
T3 sequence (P05177 whole entry): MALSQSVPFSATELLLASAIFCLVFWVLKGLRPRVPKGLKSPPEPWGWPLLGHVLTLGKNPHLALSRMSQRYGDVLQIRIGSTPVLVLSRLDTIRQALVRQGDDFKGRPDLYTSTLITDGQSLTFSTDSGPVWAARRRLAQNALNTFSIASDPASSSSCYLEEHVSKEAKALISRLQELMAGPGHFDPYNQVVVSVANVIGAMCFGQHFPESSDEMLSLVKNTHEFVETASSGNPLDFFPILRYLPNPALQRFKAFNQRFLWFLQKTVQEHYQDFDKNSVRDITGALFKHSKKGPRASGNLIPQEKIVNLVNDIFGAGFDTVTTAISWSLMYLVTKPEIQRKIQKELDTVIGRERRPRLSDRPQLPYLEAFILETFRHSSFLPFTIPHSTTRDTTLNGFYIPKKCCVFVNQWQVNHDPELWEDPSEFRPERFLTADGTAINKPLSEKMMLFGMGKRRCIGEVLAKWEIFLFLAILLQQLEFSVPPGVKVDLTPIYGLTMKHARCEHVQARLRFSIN

[14] = target: Cytochrome P450 2C19 (Homo sapiens, UniProt P33261); assay: Inhibition of human recombinant CYP2C19 using coumarin as substrate preincubated with enzyme for 10 mins followed by NADPH addition and measured after 20 to 50 mins by fluorescence based method
[15] = Drug uptake in Lister Hooded rat eyes at 4.55 umol/kg, po measured after 24 hrs by whole body autoradiography; assay type: ADME, organism-based, Eye; settings: in vivo, dose 4.55 µmol/kg
In short: (§1)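 Rats were given a single oral dose of 10 MBq/kg of the [14C]-labelled compound. Whole-body autoradiography was done 24 h post-dose on sections before and after extraction, with the nonextractable liver fraction taken from the extracted sections. Whole-body drug-related material was also measured at 7 days.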

[16] = Drug uptake in Lister Hooded rat at 4.55 umol/kg, po measured after 7 days by whole body autoradiography; assay type: ADME, organism-based; settings: in vivo, 168 h, at 4.55 µmol/kg, time 7 day; in short: as §1
[17] = Drug uptake in Lister Hooded rat pigmented skin at 4.55 umol/kg, po measured after 24 hrs by whole body autoradiography; assay type: ADME, organism-based, Skin of body; settings: in vivo, dose 4.55 µmol/kg; in short: as §1
[18] = Drug uptake in Lister Hooded rat liver assessed as nonextractable fraction at 4.55 umol/kg, po measured after 24 hrs by whole body autoradiography; assay type: ADME, organism-based; settings: in vivo, at 4.55 µmol/kg; in short: as §1
[19] = Drug uptake in human liver microsomes assessed as covalent binding at 10 uM incubated for 60 mins in presence of NADPH by LC/MS analysis; assay type: ADME, Microsome; settings: 1 h
In short: (§2)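 Human liver microsomes incubated with the [14C]-labelled compound to measure covalent binding to microsomal protein.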

[20] = Drug uptake in human hepatocytes assessed as covalent binding measured per mg protein; assay type: ADME, cell-based, Hepatocyte
In short: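 [14C]-labelled compound incubated with human hepatocytes; covalently bound radioactivity expressed as pmol per mg protein.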

[21] = Drug uptake in human liver microsomes assessed as covalent binding at 10 uM incubated for 60 mins in presence of formaldehyde by LC/MS analysis; assay type: ADME, Microsome; settings: 1 h
In short: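 Covalent binding of the [14C]-labelled compound in human liver microsome incubations with 5 mM formaldehyde added.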

[22] = Drug uptake in human liver microsomes assessed as covalent binding at 10 uM incubated for 60 mins by LC/MS analysis; assay type: ADME, Microsome; settings: 1 h; in short: as §2
[23] = Drug uptake in heat-inactivated human liver microsomes assessed as covalent binding at 10 uM incubated for 60 mins by LC/MS analysis; assay type: ADME, Microsome; settings: 1 h; in short: as §2
[24] = target: T2, Myeloperoxidase; assay: Displacement of benzhydroxamic acid from native state MPO (unknown origin) by 1D NMR reporter assay

Voltage-gated inwardly rectifying potassium channel KCNH2, sequence (Q12809 whole entry): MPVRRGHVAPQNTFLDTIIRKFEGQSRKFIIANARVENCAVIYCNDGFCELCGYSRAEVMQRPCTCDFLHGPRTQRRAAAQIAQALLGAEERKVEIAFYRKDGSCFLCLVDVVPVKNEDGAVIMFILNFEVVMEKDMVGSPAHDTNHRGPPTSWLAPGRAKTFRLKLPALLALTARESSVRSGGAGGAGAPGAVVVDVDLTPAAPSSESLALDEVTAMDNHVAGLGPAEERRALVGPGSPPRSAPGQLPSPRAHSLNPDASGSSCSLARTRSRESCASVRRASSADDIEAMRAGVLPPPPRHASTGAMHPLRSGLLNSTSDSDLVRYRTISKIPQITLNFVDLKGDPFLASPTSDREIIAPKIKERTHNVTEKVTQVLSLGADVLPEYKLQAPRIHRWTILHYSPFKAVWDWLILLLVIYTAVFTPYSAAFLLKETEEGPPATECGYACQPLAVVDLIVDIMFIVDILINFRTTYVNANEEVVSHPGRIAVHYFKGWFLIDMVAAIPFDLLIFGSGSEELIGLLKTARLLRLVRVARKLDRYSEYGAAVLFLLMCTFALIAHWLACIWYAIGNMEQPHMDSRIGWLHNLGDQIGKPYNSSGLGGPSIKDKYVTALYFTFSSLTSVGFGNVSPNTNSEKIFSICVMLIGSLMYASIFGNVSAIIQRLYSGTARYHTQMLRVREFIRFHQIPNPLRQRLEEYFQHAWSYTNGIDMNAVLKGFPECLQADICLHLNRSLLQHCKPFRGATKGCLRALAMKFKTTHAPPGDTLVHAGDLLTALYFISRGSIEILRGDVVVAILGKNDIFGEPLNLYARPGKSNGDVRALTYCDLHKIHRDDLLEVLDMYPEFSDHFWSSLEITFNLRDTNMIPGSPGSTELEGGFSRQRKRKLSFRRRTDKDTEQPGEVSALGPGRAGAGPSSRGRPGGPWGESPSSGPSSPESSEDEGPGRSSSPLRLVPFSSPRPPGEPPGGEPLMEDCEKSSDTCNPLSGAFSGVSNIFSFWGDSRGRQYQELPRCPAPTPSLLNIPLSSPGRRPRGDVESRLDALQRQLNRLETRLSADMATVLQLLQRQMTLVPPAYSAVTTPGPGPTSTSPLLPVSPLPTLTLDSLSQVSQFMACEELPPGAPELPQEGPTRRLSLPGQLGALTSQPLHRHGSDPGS
Cytochrome P450 3A4, sequence (P08684 whole entry): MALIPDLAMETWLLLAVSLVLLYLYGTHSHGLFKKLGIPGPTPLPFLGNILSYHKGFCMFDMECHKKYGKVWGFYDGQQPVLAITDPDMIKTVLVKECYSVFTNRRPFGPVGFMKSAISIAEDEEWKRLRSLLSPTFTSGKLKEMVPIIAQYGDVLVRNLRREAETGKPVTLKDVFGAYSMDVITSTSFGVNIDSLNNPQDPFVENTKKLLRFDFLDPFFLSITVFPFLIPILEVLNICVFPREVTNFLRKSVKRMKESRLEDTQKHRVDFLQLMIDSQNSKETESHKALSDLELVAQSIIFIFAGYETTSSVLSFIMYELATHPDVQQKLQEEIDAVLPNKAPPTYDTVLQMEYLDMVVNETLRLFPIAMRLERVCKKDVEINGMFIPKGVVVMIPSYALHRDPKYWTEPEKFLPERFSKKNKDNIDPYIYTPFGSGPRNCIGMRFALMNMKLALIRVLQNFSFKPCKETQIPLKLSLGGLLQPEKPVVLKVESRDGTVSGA
Cytochrome P450 2C9, sequence (P11712 whole entry): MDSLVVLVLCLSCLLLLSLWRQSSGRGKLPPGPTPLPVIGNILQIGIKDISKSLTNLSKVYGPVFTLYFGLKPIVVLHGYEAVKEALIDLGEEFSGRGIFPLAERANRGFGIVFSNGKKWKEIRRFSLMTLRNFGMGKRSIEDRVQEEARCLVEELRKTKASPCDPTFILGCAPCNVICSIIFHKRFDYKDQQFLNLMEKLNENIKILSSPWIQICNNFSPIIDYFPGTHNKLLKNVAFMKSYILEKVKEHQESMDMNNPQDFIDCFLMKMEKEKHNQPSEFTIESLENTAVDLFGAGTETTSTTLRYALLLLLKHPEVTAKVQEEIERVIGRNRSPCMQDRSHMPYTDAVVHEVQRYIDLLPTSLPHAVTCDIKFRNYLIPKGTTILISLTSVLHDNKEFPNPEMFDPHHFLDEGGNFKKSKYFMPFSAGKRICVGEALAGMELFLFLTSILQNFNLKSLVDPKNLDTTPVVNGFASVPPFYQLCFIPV
Cytochrome P450 2D6, sequence (P10635 whole entry): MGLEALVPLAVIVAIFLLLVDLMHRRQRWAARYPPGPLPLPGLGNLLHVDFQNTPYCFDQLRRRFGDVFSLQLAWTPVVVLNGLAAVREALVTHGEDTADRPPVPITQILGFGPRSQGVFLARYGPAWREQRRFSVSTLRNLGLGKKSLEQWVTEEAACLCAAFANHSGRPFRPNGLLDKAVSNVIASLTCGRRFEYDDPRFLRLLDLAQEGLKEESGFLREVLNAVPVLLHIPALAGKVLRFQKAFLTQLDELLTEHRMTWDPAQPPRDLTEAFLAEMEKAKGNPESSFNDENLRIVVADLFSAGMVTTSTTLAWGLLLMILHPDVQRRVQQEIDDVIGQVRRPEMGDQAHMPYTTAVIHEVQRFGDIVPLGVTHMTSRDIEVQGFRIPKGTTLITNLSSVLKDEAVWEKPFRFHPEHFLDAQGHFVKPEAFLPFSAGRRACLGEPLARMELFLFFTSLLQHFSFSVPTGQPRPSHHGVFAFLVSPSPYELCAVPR
Cytochrome P450 2C19, sequence (P33261 whole entry): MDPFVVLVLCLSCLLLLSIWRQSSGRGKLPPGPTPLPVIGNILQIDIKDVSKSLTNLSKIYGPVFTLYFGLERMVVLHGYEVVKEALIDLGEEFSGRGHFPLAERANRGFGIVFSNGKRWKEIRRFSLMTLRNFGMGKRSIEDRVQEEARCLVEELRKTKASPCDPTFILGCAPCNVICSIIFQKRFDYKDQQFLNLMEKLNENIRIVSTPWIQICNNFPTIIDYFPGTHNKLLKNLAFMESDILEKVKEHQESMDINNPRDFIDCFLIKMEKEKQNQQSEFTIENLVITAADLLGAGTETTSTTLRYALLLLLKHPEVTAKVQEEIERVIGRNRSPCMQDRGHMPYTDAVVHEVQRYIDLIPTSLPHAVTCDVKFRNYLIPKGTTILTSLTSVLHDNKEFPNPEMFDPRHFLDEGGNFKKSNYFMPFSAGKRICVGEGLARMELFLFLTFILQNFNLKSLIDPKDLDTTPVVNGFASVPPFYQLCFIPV

Structure (SMILES) | pIC50 [1] | Papp A→B at 10 µM [2] | logD [3] | solubility thermodynamic at 18 h [4] | pIC50 [5] | pIC50 [6] | other results
COc1ccc(Cl)cc1-c1cc(=O)[nH]c(=S)n1CC(N)=O [PF-06282999] | 6.00 | – | – | – | – | – | –
CN[C@H](C)c1cc(Cl)ccc1Cn1c(=S)[nH]c(=O)c2[nH]ccc21 (racemic) | 5.96 | 19 ×10⁻⁶ cm/s | 1.5 | 190 µM (≈ 66.3 µg/mL) | 7.90 | 5.34 | –
CNCc1c(Cl)cccc1Cn1c(=S)[nH]c(=O)c2[nH]ccc21 | 5.38 | 19 ×10⁻⁶ cm/s | 1.3 | 150 µM (≈ 50.2 µg/mL) | 7.41 | 5.03 | –
C[C@H](N)c1cc(Cl)ccc1Cn1c(=S)[nH]c(=O)c2[nH]ccc21 | 5.96 | 10 ×10⁻⁶ cm/s | 1.4 | 850 µM (≈ 285 µg/mL) | – | – | –
NCc1cc(Cl)ccc1Cn1c(=S)[nH]c(=O)c2[nH]ccc21 | 5.89 | 6 ×10⁻⁶ cm/s | 1.2 | 42 µM (≈ 13.5 µg/mL) | – | – | pIC50 [7]: < 4.52; bioavailability [8]: 68%; bioavailability [9]: 45%; pIC50 [10]: < 4.52; pIC50 [11]: < 4.40; pIC50 [12]: 4.72; pIC50 [13]: < 4.52; pIC50 [14]: < 4.52
O=c1[nH]c(=S)n(Cc2ccc(F)cc2)c2nc[nH]c12 | 6.23 | – | – | – | – | – | –
C[C@@H](N)c1cc(Cl)ccc1Cn1c(=S)[nH]c(=O)c2[nH]cnc21 | 6.11 | – | – | – | – | – | –
CC(C)NCc1ccccc1Cn1c(=S)[nH]c(=O)c2[nH]ccc21 | 5.09 | 12 ×10⁻⁶ cm/s | 0.9 | 140 µM (≈ 46 µg/mL) | 7.51 | 4.89 | –
CNCc1ccc(Cl)cc1Cn1c(=S)[nH]c(=O)c2[nH]ccc21 | 5.72 | 9.6 ×10⁻⁶ cm/s | 1.1 | 210 µM (≈ 70.3 µg/mL) | 7.57 | 5.21 | –
C[C@@H](N)c1cc(Cl)ccc1Cn1c2cc[nH]c2c(=O)[nH][14c]1=S | – | – | – | – | – | – | Drug uptake [15]: Active; Drug uptake [16]: 0.1%; Drug uptake [17]: Active; Drug uptake [18]: < 0.2%
NCc1cc(Cl)ccc1Cn1c2cc[nH]c2c(=O)[nH][14c]1=S | – | – | – | – | – | – | Drug uptake [19]: Active; Drug uptake [20]: 95 pmol; Drug uptake [21]: Active; Drug uptake [22]: Active; Drug uptake [23]: Active
CC(=O)NCc1cc(Cl)ccc1Cn1c(=S)[nH]c(=O)c2[nH]ccc21 | 5.85 | 11 ×10⁻⁶ cm/s | 2 | 3.3 µM (≈ 1.2 µg/mL) | 6.85 | 4.80 | –
NC(c1ccccc1)c1ccccc1Cn1c(=S)[nH]c(=O)c2[nH]ccc21 (stereo not drawn) | 5.86 | 18 ×10⁻⁶ cm/s | 1.7 | 8.3 µM (≈ 3.01 µg/mL) | – | – | –
O=c1[nH]c(=S)n(Cc2ccccc2CN2CCC2)c2cc[nH]c12 | 5.82 | 19 ×10⁻⁶ cm/s | 1 | 930 µM (≈ 304 µg/mL) | 7.82 | 5.18 | –
CC(C)NCc1ccccc1Cn1c(=S)[nH]c(=O)c2[nH]cnc21 | 5.38 | 0.89 ×10⁻⁶ cm/s | 0.3 | 18 µM (≈ 5.93 µg/mL) | 7.41 | 4.10 | –
O=c1[nH]c(=S)n(C[C@H]2CCCO2)c2nc[nH]c12 | 5.62 | – | – | – | 6.55 | 4.54 | pKd [24]: 4.20
CNCc1cc(Cl)ccc1Cn1c(=S)[nH]c(=O)c2[nH]ccc21 | 5.68 | 17 ×10⁻⁶ cm/s | 1.3 | 160 µM (≈ 53.6 µg/mL) | 7.80 | 5.18 | bioavailability [8]: 60%; bioavailability [9]: 72%; pIC50 [11]: 5.00; pIC50 [12]: < 4.52
